Bioassay records as filed in PubChem BioAssay.
Sampled rows, rich in hits. Any-hit rate of the full collection: about 2.5%.
GSTO1 counter: blocks human GSTO1 in RBBP9 counter-screen. hit rate 1.1% among 300,000. recombinant GSTO1, activity-based probe fluorescence polarization. inhibition, % at 5.96 µM;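 active means inhibition above the campaign mean inhibition plus 3 SD, cut at about 35% in these data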;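 further: 0% = GSTO1-1 with DMSO and 100% = wells lacking GSTO1-1 enzyme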
TDP2 absorb: blocks human TDP2 phosphodiesterase activity; recombinant TDP2, T5PNP hydrolysis, p-nitrophenol absorbance 415 nm; O95551; hit rate 0.34% among 370,000; AID 720702; inhibition, % at 12.8 µM;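 active means inhibition above the mean of all tested compounds plus 3 SD, set per campaign, cut at about 25% in these data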;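 further: 0% = DMSO with enzyme and 100% = buffer with substrate but no TDP2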
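System: recombinant human TDP2 / Amount: 120 nM TDP2 per well / Also added: 5 mM T5PNP chromogenic substrate / Doses: 12.8 µM single point, 1% DMSO / Incubation: 2 h at 37 °C / Detection: p-Nitrophenol epi absorbance / Evaluation: % inhibition relative to enzyme-containing and enzyme-free wells / Repeats: singlicate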
eLon inh: inhibits E. coli Lon protease | inhibition, % at 7.94 µM | hit rate 0.42% among 360,000 | AID 602123 | purified E. coli Lon protease, fluorescence polarization; in the data active means inhibition above about 13%, passing the limit was not always enough;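 further: 0% = enzyme with probe and DMSO and 100% = no enzyme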
PAD4 inh: inhibitors of human PAD4. recombinant PAD4, RCA probe fluorescence polarization. inhibition, % at 6.36 µM. hit rate 0.41% among 330,000;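 active means percent inhibition above a cutoff equal to the mean of all tested compounds plus 3 SD, cut at about 15% in these data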;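 further: 0% = PAD4 with RCA probe and DMSO and 100% = probe without PAD4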
PRMT1 FP inh: inhibitors of human PRMT1. inhibition, % at 2.79 µM. AID 652257. Q99873. hit rate 1.3% among 370,000. recombinant PRMT1, activity-based probe fluorescence polarization;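 active means inhibition above about 21% made by adding two undisclosed values, limit read from the data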
Target sequence (Q99873 whole entry, looked up): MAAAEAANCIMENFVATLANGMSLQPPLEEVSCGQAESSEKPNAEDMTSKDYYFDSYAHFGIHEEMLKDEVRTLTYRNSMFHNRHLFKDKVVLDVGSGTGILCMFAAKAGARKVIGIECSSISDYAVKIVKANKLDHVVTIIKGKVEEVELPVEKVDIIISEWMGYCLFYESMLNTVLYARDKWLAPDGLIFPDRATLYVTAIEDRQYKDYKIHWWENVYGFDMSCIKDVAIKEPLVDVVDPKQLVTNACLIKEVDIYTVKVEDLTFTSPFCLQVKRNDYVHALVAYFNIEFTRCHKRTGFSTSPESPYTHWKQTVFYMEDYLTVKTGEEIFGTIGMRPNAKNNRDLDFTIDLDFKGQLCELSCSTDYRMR
TDP2 confirm: human TDP2 inhibition, confirmation. shares compounds with TDP2 absorb. recombinant human TDP2, absorbance read-out. inhibition, % at 12.8 µM. hit rate 22% among 1,100. AID 743263; in the data active means inhibition above about 25%;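 further: 0% = vehicle with enzyme and 100% = no enzyme buffer only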
* hit, by the source's call; . = no result shown.

SMILES	GSTO1 counter	TDP2 absorb	eLon inh	PAD4 inh	PRMT1 FP inh	TDP2 confirm
CCOc1ccc2c(c1)C(C)=CC(C)(C)N2	.	26*	6	-7	13	-2
CCCCc1cc(=O)oc2cc(OCC(=O)N3CCOCC3)ccc12	-4	1	-3	-2	4	.
Cc1nn(CCO)c(N)c1C1(O)C(=O)Nc2c(Cl)cc(Cl)cc21 (centres undefined)	24	28*	3	-3	0	1
CN(CC(=O)N1CCc2[nH]c3ccc(F)cc3c2C1)CC1OCCO1	-3	0	.	-1	-1	.
Cc1ccccc1N1CC(C(=O)Nc2ccc(S(=O)(=O)N3CCCCC3)cc2)CC1=O (centres undefined)	1	25*	0	-1	1	4
CC(CN1CCN(Cc2ccccc2)CC1)c1ccccc1 (centres undefined)	3	26*	0	-2	3	10
CCOC(=O)c1c(C)[nH]c(C)c1S(=O)(=O)N1c2ccccc2CC1C (centres undefined)	-1	55*	-6	7	2	4
O=[N+]([O-])c1ccc(CN2CCN(c3ccccc3Cl)CC2)o1	2	27*	0	-5	0	18
Cc1cccc(-c2nnc3n2N=C(c2ccccc2)CS3)c1	2	3	-10	-1	2	.
O=C(Nc1c(-c2ccc3c(c2)OCO3)[nH][nH]c1=O)c1ccccc1	.	68*	5	.	0	71*
CC1=C(C(=O)O)N2C(=O)C(NC(=O)c3ccc(F)cc3)C2SC1 (centres undefined)	.	-15	-10	1	5	.
Oc1ccc(Cl)cc1-c1cc(-c2ccco2)[nH]n1	-12	8	-20	-11	4	.
CCNC(=O)C1(C)CCN(C(=O)c2cccc(OC(F)(F)F)c2)C1 (centres undefined)	.	5	-10	.	2	.
O=C1OC(c2ccccc2)c2ccccc21 (centres undefined)	-5	-5	-10	-6	0	.
CCCN1CCN(C(=O)c2ccc(F)c(S(=O)(=O)N3CCOCC3)c2)CC1	.	39*	-9	-4	1	3
COc1ccc(C[N+]2=C(N)NC3=C4CCCCC4n4c(=O)n(-c5ccccc5)c(=O)n4C3C2)c(OC)c1 (centres undefined)	.	4	.	.	1	.
O=C(CCl)N=c1sccn1Cc1cccc2ccccc12	.	7	-1	.	4	.
CN1c2ccccc2C(C)(C)C12C=Nc1c(cc(N3CCOCC3)c3ccccc13)O2 (centres undefined)	.	53*	-1	.	0	12
CC(C)(C)S(=O)N1Cc2cc(=O)n(Cc3ccccc3)cc2[C@@H]1CCO (some centres undefined)	.	3	10	.	14	.
CCOC(=O)c1cc2c(=Cc3ccc(N(C)C)cc3)c3ccccc3n2[n+]1C	.	52*	-36	.	3	56*
O=C(Nc1nccs1)C1CC=CCC1 (centres undefined)	4	-15	-10	1	3	.
Cc1ccccc1OCCC(=O)OCC(=O)c1c(N)n(CC(C)C)c(=O)n(C)c1=O	0	29*	-10	-3	-4	6
Cc1ccccc1S(=O)Cc1ccc(C(=O)N2CCN(C(=O)c3ccco3)CC2)o1 (centres undefined)	7	39*	8	0	-2	-3
Cc1ccc(C(=O)NC2(O)C(=O)c3ccccc3C2=O)cc1C	75*	73*	2	9	1	75*
O=C(Nc1ccc2nc3n(c(=O)c2c1)CCCCC3)c1cc([N+](=O)[O-])ccc1F	-26	1	-3	-10	1	.
SMILES	GSTO1 counter	TDP2 absorb	eLon inh	PAD4 inh	PRMT1 FP inh	TDP2 confirm
Nc1ccc2ccc(NS(=O)(=O)N3CCCCC3)cc2c1	.	-6	.	.	3	.
CCOc1ccc(NC2=CC(=O)C(=O)c3ccccc32)cc1	.	32*	4	.	2	40*
Nn1cnnc1N/N=C/c1cccc(Cl)c1Cl	.	75*	-14	.	4	-3
C=C1CCC[C@]2(C)C[C@H]3OC(=O)C(CNCCN(CC)CC)[C@H]3CC12 (some centres undefined)	-3	34*	-2	-7	-3	-4
CCOC(=O)[C@]12CCCCC/C=C\1N(Cc1ccc(OC)cc1)C(=O)[C@H]2CC(=O)N1CCCC1	.	-4	.	.	1	.
NC(=O)c1c(N)[nH]c(C(=O)c2ccccc2)c1-c1ccccc1	.	6	.	.	0	.
